This is a sample that favours compounds with a hit; in the whole collection about 3.3% have one here.
Exocytosis inh = lytic granule exocytosis inhibition. TALL-104 LAMP-1 surface exposure, flow cytometry; cells stimulated with thapsigargin and PMA. inhibition, % at 10 µM. 360,000 compounds, 0.66% hits. AID 651702;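 active = inhibition above about 55%, limit read from the data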
Myeloid diff 2 = promotes myeloid progenitor differentiation. 360,000 compounds, 1% hits. calls only at 10 µM. ER-HoxA9 myeloid progenitors, lysozyme-GFP differentiation, flow cytometry. AID 624256;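 active = normalized GFP-positive differentiation at or above the plate's own cutoff, the solvent-only control mean plus 3 SD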;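 also: cells exposed to compound for four days before flow analysis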
Arrestin-AP2 inh = inhibitors of human beta-arrestin and AP2 interaction | FITC-arrestin peptide / GST-AP2 beads, flow cytometry; AP2 beta2 appendage carries R879A mutation | 340,000 compounds, 0.31% hits | inhibition, % at 10 µM;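 active = inhibition above a set limit, near 3 SD of compounds lacking own fluorescence, cut at about 54% in these data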;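 also: plate controls were DMSO wells for no effect and 5 µM unlabelled arrestin peptide for full effect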
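System: GST-tagged AP2 beta2-adaptin appendage (R879A) on 4 µm glutathione beads / Reagent: FITC-arrestin peptide, 50 nM / Detection: HyperCyt-sampled flow cytometry, FL1 channel, ex 488/em 535 nm / Timing: 12 min plus 1 h, RT / Buffer or medium: PBS plus Tween 20 (0.05%) and BSA (0.1%)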
ATG4B inh = ATG4B (human) cysteine protease inhibition; 340,000 compounds, 0.51% hits; Q9Y4P1; ATG4B cleavage of LC3-PLA2, NBD-HPC fluorescence, 1 h; inhibition, % at 8.33 µM; in the data active = inhibition above about 40%
NRP1-CendR mod = modulators of CendR peptide binding to human neuropilin-1; O14786; FAM-RPARPAR peptide binding to NRP-1, fluorescence polarization; inhibition, % at 25 µM; 360,000 compounds, 0.85% hits; AID 602438;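 active = inhibition or corrected inhibition above about 18%, plus a signal ratio from 0.5 to 1.5, limit read from the data, passing the limit was not always enough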
Target sequence (O14786 whole entry, looked up): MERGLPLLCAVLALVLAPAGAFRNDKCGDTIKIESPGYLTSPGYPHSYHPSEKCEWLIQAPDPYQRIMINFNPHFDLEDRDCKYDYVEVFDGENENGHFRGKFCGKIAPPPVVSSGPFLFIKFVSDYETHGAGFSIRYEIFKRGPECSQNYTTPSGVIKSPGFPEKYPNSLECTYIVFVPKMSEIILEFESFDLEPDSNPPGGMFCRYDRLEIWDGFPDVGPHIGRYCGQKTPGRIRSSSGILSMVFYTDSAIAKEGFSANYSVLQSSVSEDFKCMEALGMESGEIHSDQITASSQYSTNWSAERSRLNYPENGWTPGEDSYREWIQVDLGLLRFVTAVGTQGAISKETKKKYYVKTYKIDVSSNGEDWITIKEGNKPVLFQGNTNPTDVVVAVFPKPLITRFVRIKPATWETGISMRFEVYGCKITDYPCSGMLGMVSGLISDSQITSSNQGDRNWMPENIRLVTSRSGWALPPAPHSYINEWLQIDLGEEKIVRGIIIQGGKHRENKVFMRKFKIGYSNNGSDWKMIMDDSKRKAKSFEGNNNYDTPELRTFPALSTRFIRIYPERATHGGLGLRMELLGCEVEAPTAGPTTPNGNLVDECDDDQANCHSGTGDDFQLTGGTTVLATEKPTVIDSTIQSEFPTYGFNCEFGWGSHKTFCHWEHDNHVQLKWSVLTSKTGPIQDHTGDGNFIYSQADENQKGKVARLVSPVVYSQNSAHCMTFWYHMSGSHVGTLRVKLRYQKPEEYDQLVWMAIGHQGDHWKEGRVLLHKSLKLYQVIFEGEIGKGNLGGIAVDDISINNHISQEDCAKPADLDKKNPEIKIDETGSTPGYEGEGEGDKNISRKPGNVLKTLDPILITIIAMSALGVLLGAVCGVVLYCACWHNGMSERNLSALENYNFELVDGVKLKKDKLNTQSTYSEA
ABCB6 inh 2 = inhibitors of human ABC transporter ABCB6 | Q9NP58 | K562-ABCB6 porphyrin accumulation, flow cytometry, 1 h; active compounds read low | fluorescence ratio to DMSO, % at 10 µM | 360,000 compounds, 0.19% hits;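 active = fluorescence ratio to DMSO below 75%, the collection mean minus 3 SD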;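 also: signal is porphyrin accumulated inside mitochondria; 100% equals median channel fluorescence of DMSO control wells; lower ratio means ABCB6 inhibition with less porphyrin fluorescence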
* hit, by the source's call; i = inactive; ? = inconclusive; . = no result given; + = active, no number.

SMILES	Exocytosis inh	Myeloid diff 2	Arrestin-AP2 inh	ATG4B inh	NRP1-CendR mod	ABCB6 inh 2
COc1cc(/C=C(\C#N)c2nc3ccccc3s2)ccc1OCC(=O)Nc1ccccc1	-1	+	0	5	-118	102
Cc1cc(O)c2c(c1O)C(=O)[C@]13C(=C2O)C(=O)[C@@H]2[C@@H](O)[C@H]1[C@@H]1[C@H](O)[C@H]3C(=O)C3=C(O)c4c(O)cc(C)c(O)c4C(=O)[C@]312	7	+	16	7	-62	266
CCN(CC)C(=O)C12CC3CC(CC(Cl)(C3)C1)C2	1	i	6	-2	2	96
CCCS(=O)(=O)N1CCN(C2CCC(C)CC2)CC1 (stereo unspecified)	1	i	40	-1	18	104
O=C1NC[C@H](Cc2ccccc2)N(C[C@@H]2CCCN2C[C@H](Cc2ccccc2)N2C[C@H](Cc3ccccc3)N(CCc3ccccc3)C(=O)C2=O)C1=O	3	i	.	.	0	98
O=C(Cc1ccc(F)cc1)N1CCN=C1SCc1ccc([N+](=O)[O-])cc1	-16	i	7	-9	22*	96
CC(C)c1ccc(NC(=O)c2ccccc2NC(=O)C2CC=CCC2C(=O)O)cc1 (stereo unspecified)	0	i	12	-11	-4	98
Cn1c(SCC(=O)Nc2ccc(F)cc2)nc2c(c1=O)SCC2	-4	i	-14	1	24*	100
O=C(COc1ccc2ccc(=O)oc2c1)NC1CCN(Cc2ccccc2)CC1	4	i	-10	1	4	104
Cc1cccc(C)c1Nc1nnc(SCC(=O)Nc2cc(S(=O)(=O)N3CCCCC3)ccc2Cl)s1	4	i	0	-8	26*	92
COc1ccccc1NC(=O)c1cccnc1	-3	i	3	-7	6	94
Cc1cc(Cl)c(C)c(S(=O)(=O)N2CCN(CC(=O)N3CCOCC3)CC2)c1Cl	5	+	22	2	-12	90
CC1(C)CC2CC(C)(CN2C(=O)Cc2ccccc2)C1 (stereo unspecified)	-1	i	6	-4	-1	96
Cc1ccc(C)c(C(=O)Cn2ncc(Cl)c(Cl)c2=O)c1	13	?	-8	1	20*	100
Cc1cc2cc(CNC(=O)c3ccc4c(c3)OCO4)ccc2n1C	-3	i	12	12	20*	103
CCOC(=O)CNC(=O)C1(NC(=O)CNC(=O)OCc2ccccc2)CCCC1	-2	i	12	-2	7	99
O=C(CCc1nnc(Cc2c[nH]c3ccccc23)o1)NCCC1CCCCO1 (stereo unspecified)	1	+	.	.	2	95
Nc1c(C(=O)O)sc2nc(-c3ccccc3)cc(-c3ccccc3)c12	2	i	13	7	-27	112
COc1ccc([C@H]2CC(=O)C=C(c3cc(OC)ccc3OC)C2)cc1	-12	+	24	6	20	99
COc1ccccc1C=NNc1ccc([N+](=O)[O-])cn1	54	i	5	-7	24*	99
NS(=O)(=O)c1ccc(CCNC(c2ccccc2)c2ccccc2)cc1	8	i	30	-9	-2	93
COc1ccc(S(=O)(=O)NC(Cc2ccccc2)C(=O)O)cc1 (stereo unspecified)	-1	i	32	2	5	95
Cc1nn(-c2ccccc2)c(C)c1C(=O)OCC(=O)Nc1ccccc1	-1	i	-16	-13	26*	100
COc1cccc2c1cc1c(=O)n(CC(=O)N3CCCCCC3)nc(C)n12	0	i	0	-9	24*	98
S=C1Cc2ccccc2N1	94*	.	4	-4	-8	104
SMILES	Exocytosis inh	Myeloid diff 2	Arrestin-AP2 inh	ATG4B inh	NRP1-CendR mod	ABCB6 inh 2
O=C(Nc1cccc(Cl)c1)c1cnccn1	-9	i	32	0	8	101
Cc1ccc(C)c2nc3sc(C(=O)N4CCCc5ccccc54)c(N)c3cc12	5	+	38	2	113	639
Cc1noc(C)c1CSc1nc2ccccc2c(=O)n1-c1ccccc1	5	?	-6	54*	3	96
Cc1nc2ccc(NC(=O)[C@H](C)N3C(=O)C4CC=CCC4C3=O)cc2s1 (stereo partly specified)	-1	i	-7	-13	19*	90
CCC1CCCCN1CCCNC(=O)CNC(=O)c1nn(-c2ccc(OC)c(Cl)c2)c(=O)c2ccccc12 (stereo unspecified)	43	i	-7	-12	-12	99
Nc1ccn(CC(=O)NCCNc2ccc([N+](=O)[O-])cn2)c(=O)n1	-6	i	26	4	28*	87
COc1ccc2c(c1)[n+](=O)c(C(C)=O)c(C)n2[O-]	-2	i	-1	4	-1	102
COc1ccc(Oc2c(C=O)c3ccccc3n2C)cc1	-3	i	-3	3	26*	98
CC1=C(C(=O)OCc2cc(C)on2)N2C(=O)[C@@H](NC(=O)OCc3cc(C)on3)[C@H]2SC1	9	i	-14	2	-10	84
Cc1nnsc1Sc1ccccc1C(=O)O	-2	i	43	-1	11	95
Cc1ccc(C(=O)OCC(=O)N(C)C2CCS(=O)(=O)C2)cc1[N+](=O)[O-] (stereo unspecified)	-1	i	6	-11	6	92
Cc1cc(C)nc(NS(=O)(=O)c2ccc(NC(=O)CCC(=O)O)cc2)n1	-1	i	2	-3	6	98
Clc1cccc(CNc2ccn3nc(-c4ccccc4)cc3n2)c1	19	i	.	.	12	98
O=C(Cc1ccc(Cl)cc1)Nc1ccc(N2CCCC2)cc1	3	i	1	-5	-20	98
O=C(NCC(c1ccco1)N1CCCC1)c1ccc(Cl)c(S(=O)(=O)N2CCc3ccccc32)c1 (stereo unspecified)	-6	+	5	-5	-23	87
CC(C)(C)N(Cc1ccccc1)C(=O)COC(=O)Cn1cnc2ccccc2c1=O	-9	i	-1	-11	0	101
CC(C)(C)NC(=O)C12CC3CC(CC(Cl)(C3)C1)C2	-2	i	0	-5	22*	97
CC1CC(C)CN(CC(=O)c2c[nH]c3ccccc23)C1 (stereo unspecified)	3	+	7	-7	-84	168
O=C(Nc1ccc(N2CCCC2)cc1)c1ccc(Br)o1	9	+	13	-4	-16	151
Nc1ccc(C(=O)Nc2ccc(Nc3ccncc3)cc2)c([N+](=O)[O-])c1	11	i	.	.	27*	97
O=C1Nc2ccccc2OCc2c1cccc2[N+](=O)[O-]	-3	i	8	7	-4	100
O=C(CCl)N=c1sccn1Cc1ccccc1Cl	30	.	-1	5	-7	88

Assay outcomes deposited in PubChem BioAssay by several laboratories.
